Data set [1] is described as follows: Cell viability of compound-treated, uninfected RD cells. In kind it is cell-based. Particulars: human, uninfected rhabdomyosarcoma (RD) cells. The gist of the method: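 Compound-treated, uninfected RD cells run in a setup parallel to the EV71 BrCr cytopathic-effect reduction assay in RD cells. CC50 is the concentration giving a 50 % reduction in cell viability. Selectivity index is CC50/EC50.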

Data set [2] has as its system EV71 BrCr laboratory-adapted strain. As to the kind of experiment: Anti-EV71 assay, BrCr laboratory-adapted strain in RD cells. It is filed as cell-based, Enterovirus A71. The gist of the method:
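Enterovirus A71 BrCr (laboratory-adapted) was grown in rhabdomyosarcoma (RD) cells with test compound. EC50 is the concentration reducing virus-induced cytopathic effect by 50%. CC50 is the 50% loss of viability in compound-treated, uninfected RD cells run in a similar setup. SI = CC50/EC50.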

Data set [3] has as its target recombinant HIV-1 IIIB gp120 (Human immunodeficiency virus type 1 group M subtype B, UniProt P04578). As to the kind of experiment: Surface plasmon resonance. It is filed as binding. The gist of the method:
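Recombinant HIV-1 IIIB gp120, produced in Chinese hamster ovary cells, was immobilised as a monomer on a sensor chip. Test compound was passed over at 0.1–6.25 μM in two-fold dilution steps. Real-time binding responses were fitted to a 1:1 Langmuir model to obtain affinity and kinetic constants.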

For the next data set, the system named is HIV-1 (NL4.3). As to the kind of experiment: Anti-HIV-1. It is filed as cell-based. As to conditions: for EC50: Human immunodeficiency virus 1, CD4+ T cell, read-out: EC50 HIV-1/NL4.3.
A further data set concerns HIV-2 (ROD). The data set can be described thus: Anti-HIV-2. It is filed as cell-based. As to conditions: Human immunodeficiency virus 2, CD4+ T cell, read-out: EC50 HIV-2/ROD.
Data set [4] is described as follows: Cytotoxicity in MT-4 cells. As to conditions: human. It is filed as cell-based. The gist of the method: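 Cytostatic read-out alongside the HIV cytopathicity assay. CC50 is the concentration that inhibits CD4 T cell proliferation by 50 %. Selectivity index is CC50/EC50.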

As for `CCOC(=O)c1ccc(OCCC2CCN(c3ccc(C)nn3)CC2)cc1` [Pirodavir], in data set [1], the CC50 – broadly, the concentration that lowers cell viability or growth by half – at 3 days is over 100 µM. Besides, the “SI selectivity index (CC50/EC50)” value in data set [2] (EV71 BrCr in RD cells, Table 3) was over 333. For the same molecule, the EC50 in data set [2] (Enterovirus A, EV71, RD, read-out: EC50 EV71 BrCr) was 0.3 ± 0.1 µM.
`CN[C@@H]1[C@H](O[C@@H]2OC[C@@H](O)[C@H](O)[C@H]2O)[C@@H](O)[C@H](O[C@H]2c3cc(C)c(C(=O)N[C@H](C)C(=O)O)c(O)c3-c3c(cc4c(c3O)C(=O)c3cc(OC)cc(O)c3C4=O)[C@@H]2O)O[C@@H]1C` [Pradimicin A (PRM‐A), Pradimicin A]: the dissociation constant (Kd) – broadly, a measure of binding affinity in units of concentration – in data set [3] was 6.52 ± 0.11 µM. Moreover, the kd in data set [3] (SPR, 1:1 Langmuir model, four replicates, 25 °C) is reported as 12.64±2.92 (10^−3)(1/s). For the same molecule, the “binding to gp120 (in words)” value in data set [3] (SPR, concentration-dependent) was “binds to gp120”. For the same molecule, in data set [3] (read-out: ka), the kon was found to be 1930 ± 420 M⁻¹ s⁻¹. Moreover, the EC50 with HIV-1 (NL4.3) came to 3.3 ± 1.2 µM; in the data set on HIV-2 (ROD) it was 5.9 ± 3.7 µM. For the same molecule, in the data set on HIV-1 (NL4.3) (anti-HIV, Table 1), the “SI selectivity index (CC50/EC50)” value was over 30.3. The molecule also returned a 50% cytotoxic concentration (CC50) at 5 days in data set [4] of over 100 µM.
Take `C[C@H](Cn1cnc2c(N)ncnc21)OCP(=O)(O)O` [Tenofovir (PMPA), Tenofovir]: the results for the EC50 in the data set on HIV-1 (NL4.3) and in the data set on HIV-2 (ROD) were 4.74 µM and 1 µM, respectively. In addition, the CC50 at 5 days in data set [4] was over 100 µM.

(Values after paper PMC8361981 (Chemistry (Weinheim an Der Bergstrasse, Germany), 2021).)
